Experimental data: ChEMBL document CHEMBL1135519, “Structure-activity relationships on phenylalanine-containing inhibitors of histone deacetylase: in vitro enzyme inhibition, induction of differentiation, and inhibition of proliferation in Friend leukemic cells” (J Med Chem, 2002)

Tests used:
[1] = molecular target: T1, Histone deacetylase HD2 (Zea mays, UniProt Q94F81); experiment: Inhibition of in vitro enzyme activity measured in a highly purified maize Histone deacetylase 2 preparation
T1 sequence (Q94F81 whole entry): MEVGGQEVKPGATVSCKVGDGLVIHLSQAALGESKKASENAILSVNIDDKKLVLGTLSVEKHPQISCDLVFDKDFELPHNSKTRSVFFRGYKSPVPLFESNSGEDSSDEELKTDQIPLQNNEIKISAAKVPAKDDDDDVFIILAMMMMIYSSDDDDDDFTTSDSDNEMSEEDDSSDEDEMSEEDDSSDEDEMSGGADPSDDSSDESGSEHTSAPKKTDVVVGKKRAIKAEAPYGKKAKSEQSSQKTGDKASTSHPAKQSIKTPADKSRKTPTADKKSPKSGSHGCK

[2] = tested on: Friend leukemia cell line; experiment: Tested […] for the inhibition of proliferation of friend leukemic cells; assay type: functional; settings: Mus musculus
Outline: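 MEL DS19 murine erythroleukemia (Friend) cells, log phase, kept in DMEM with 10% FBS and penicillin/streptomycin at 37 °C in 5% CO2. Seeded at 4 × 10⁴ cells/well with serial compound dilutions; screened at 10 and 50 µM, then dose-response. DMSO at 0.1% in controls. Cells counted by Casy counter after 72 h. Proliferation given as percent of solvent control.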

[3] = molecular target: Histone deacetylase; experiment: Inhibition of in vitro enzyme activity measured in partially purified rat liver Histone deacetylase preparation; assay type: tissue-based

Structure (SMILES) | IC50 [1] [nM] | IC50 [2] [nM] | IC50 [3] [nM]
O=C(CCCCCCC(=O)N[C@@H](Cc1ccccc1)C(=O)NCCCc1ccccc1)NO | 380 | 58000 | 1010
O=C(CCCCCCC(=O)N[C@H](Cc1ccccc1)C(=O)NCCc1ccccc1)NO | 340 | 76000 | 390
COC(=O)[C@H](Cc1ccc(OC)cc1)NC(=O)CCCCCCC(=O)NO | 250 | 11000 | 800
O=C(CCCCCCC(=O)N[C@@H](Cc1ccccc1)C(=O)NCCc1ccccc1)NO | 330 | 72000 | 260
COC(=O)[C@@H](Cc1ccccc1)NC(=O)CCCCCCC(=O)NO | 760 | 28000 | 880
O=C(CCCCCCC(=O)N[C@H](Cc1ccccc1)C(=O)O)NO | 750 | > 100000 | 1540
COC(=O)[C@@H](NC(=O)CCCCCCC(=O)NO)C(C)C | 900 | 6200 | 380
COC(=O)[C@H](Cc1c[nH]c2ccccc12)NC(=O)CCCCCCC(=O)NO | 120 | 13000 | 320
O=C(CCCCCCC(=O)Nc1ccccc1)NO [VORINOSTAT] | 1000 | 990 | 
COC(=O)[C@H](Cc1ccc(-c2ccccc2)cc1)NC(=O)CCCCCCC(=O)NO | 210 | 840 | 290
O=C(CCCCCCC(=O)NO)NO [SUBEROHYDROXAMIC ACID] | 320 |  | 1150
COC(=O)[C@H](Cc1cccs1)NC(=O)CCCCCCC(=O)NO | 700 | 5900 | 410
COC(=O)[C@H](Cc1ccc2ccccc2c1)NC(=O)CCCCCCC(=O)NO | 40 | 5200 | 510
COC(=O)[C@H](Cc1cccc2ccccc12)NC(=O)CCCCCCC(=O)NO | 360 | 22000 | 130
COC(=O)[C@H](Cc1ccc([N+](=O)[O-])cc1)NC(=O)CCCCCCC(=O)NO | 850 | 35000 | 1340
O=C(CCCCCCC(=O)N[C@@H](Cc1cccc2ccccc12)C(=O)NCCc1ccccc1)NO | 35 | 15000 | 310
CC(/C=C/C(=O)NO)=C\[C@@H](C)C(=O)c1ccc(N(C)C)cc1 [TRICHOSTATIN] |  | 40 | 
COC(=O)[C@H](Cc1ccccc1)NC(=O)CCCCCCC(=O)NO | 500 | 15000 | 800
NC(=O)[C@H](Cc1ccccc1)NC(=O)CCCCCCC(=O)NO | 1100 | 64000 | 840
O=C(CCCCCCC(=O)N[C@@H](Cc1ccccc1)C(=O)NCc1ccccc1)NO | 140 | 69000 | 460
O=C(CCCCCCC(=O)N[C@@H](Cc1ccccc1)C(=O)Nc1ccccc1)NO |  | 15000 | 790
O=C(CCCCCCC(=O)N[C@@H](Cc1ccccc1)C(=O)N1CCCC1)NO | 520 | > 100000 | 330
